Data set [1] is described as follows: Cytotoxicity against human HPLF cells after 24 hrs. Type of data set: cell-based. The conditions noted are these: for CC50: hplf, 24 h. An outline of the steps: (§1)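 Cells (HGF gingival fibroblasts, HPC pulp cells, HPLF periodontal ligament fibroblasts, HSC-2 and HSC-4 squamous carcinoma, HL-60 promyelocytic leukemia) were exposed to graded concentrations for 24 h, up to a maximum of 400 μM. CC50 is the concentration reducing viable cell number by 50%, taken from dose–response curves. Values are from duplicate determinations differing by less than 5%.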

The test system of data set [2] is HSC-2. The experiment in a line: Selectivity index, ratio of CC50 for human normal cells to CC50 for human HSC2 cells. Type of data set: functional. The essentials:
(§2)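 The index is the average CC50 toward the three normal cell types (HGF, HPC, HPLF) divided by the CC50 toward the indicated malignant line.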

The test system of data set [3] is HSC-4. The experiment in a line: Selectivity index, ratio of CC50 for human normal cells to CC50 for human HSC4 cells. Type of data set: functional. An outline of the steps: as §2
A short description of data set [4]: Cytotoxicity against human HGF cells after 24 hrs. Type of data set: cell-based. Conditions: for CC50: hgf, 24 h. The essentials:
as §1

Data set [5] relates to Mus musculus. The experiment in a line: Toxicity in mouse assessed as induction of mortality at 30 to 300 mg/kg, ip. Type of data set: organism-based. Set-up: dose 30-300 mg/kg, route intraperitoneal. Conditions: in vivo.
A short description of data set [6]: Cytotoxicity against human HPC cells after 24 hrs. Type of data set: cell-based. The conditions noted are these: for CC50: hpc, 24 h. An outline of the steps:
as §1

The nature of data set [7]: Partition coefficient, log P of the compound. Type of data set: physicochemical. The conditions noted are these: octanol/water.
Data set [8] deals with HSC-2. Put plainly: Cytotoxicity against human HSC2 cells after 24 hrs. The conditions noted are these: HSC-2, 24 h. Type of data set: functional. The essentials: as §1
The test system of data set [9] is HSC-4. The experiment in a line: Cytotoxicity against human HSC4 cells after 24 hrs. Type of data set: functional. Conditions: HSC-4, 24 h. The essentials: as §1
Data set [10] relates to HL-60. Put plainly: Selectivity index, ratio of CC50 for human normal cells to CC50 for human HL60 cells. Type of data set: functional. The essentials:
as §2

For data set [11], the system named is HL-60. The experiment in a line: Cytotoxicity against human HL60 cells after 24 hrs. Conditions: HL-60, 24 h. Type of data set: functional. An outline of the steps: as §1
The test system of data set [12] is Mus musculus. Put plainly: Neurotoxicity in mouse assessed at 30 to 300 mg/kg, ip after 4 hrs. Type of data set: toxicity, organism-based. The conditions noted are these: in vivo. Set-up: dose 30-300 mg/kg, route intraperitoneal. The essentials:
(§3)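 Mice received 30, 100 or 300 mg/kg intraperitoneally and were examined at 0.5 and 4 h for mortality and neurological deficit, following NINDS screening protocols. Results were recorded as the number of mice showing a deficit over the number treated per dose.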

Data set [13] has as its system Mus musculus. Put plainly: Neurotoxicity in mouse assessed at 30 to 300 mg/kg, ip after 0.5 hrs. Type of data set: toxicity, organism-based. Conditions: in vivo. Details: dose 30-300 mg/kg, route intraperitoneal. An outline of the steps: as §3

SMILES strings stand for the structures.

The term CC50 denotes the concentration at which the toxic effect on the cells reaches its halfway point. The logP is the decadic logarithm of the partition coefficient of the neutral form, usually between octanol and water. Take `O=C1/C(=C/c2ccccc2)CCC/C1=C\c1cccc([N+](=O)[O-])c1`: the CC50 in data set [1] was 18 µM; in data set [4], 25 µM; in data set [6] it was 14 µM; in the data set on HSC-2 [8] it was 3.7 µM; in the data set with HSC-4 [9], 2.4 µM; in the data set with HL-60 [11], 3 µM. For the same compound, the entries for the “Selectivity Index” value in the data set with HSC-2 [2], in the data set with HSC-4 [3] and with HL-60 [10] were 5.1, 7.9 and 6.3, respectively. Also, the Activity result in the data set with Mus musculus [5] is on record as “Non-toxic”. The same compound displayed a logP in data set [7] of 4.9.
Consider `COc1cc(/C=C2\CCC/C(=C\c3ccc([N+](=O)[O-])cc3)C2=O)cc(OC)c1OC`, for which the results for the CC50 at 24 h in [1] (HPLF cells), in data set [4] (HGF cells) and in data set [6] (HPC cells) were 378 µM, 336 µM and 347 µM, respectively. For the same compound, the “Selectivity Index” value came to 466 in the data set with HSC-2 [2], 236 in the data set with HSC-4 [3] and 322 in the data set on HL-60 [10]. In the data set with Mus musculus [5], the Activity entry is “Non-toxic”. This compound gave a logP in data set [7] of 4.56. Besides, the CC50 with HSC-2 [8] came out at 0.76 µM; in the data set with HSC-4 [9], 1.5 µM; in the data set with HL-60 [11], 1.1 µM.
In the case of `COc1cc(OC)c(OC)cc1/C=C1\CCC/C(=C\c2ccc([N+](=O)[O-])cc2)C1=O`, the CC50 was over 400 µM in data set [1]; over 400 µM in data set [4]; over 400 µM in data set [6]; 67 µM in the data set with HSC-2 [8]; 250 µM with HSC-4 [9]; 400 µM in the data set with HL-60 [11]. The “Selectivity Index” value in the data set with HSC-2 [2] is on record as over 6; in the data set on HSC-4 [3], over 1.6; in the data set with HL-60 [10], 1. For the same compound, the Activity result in the data set with Mus musculus [5] is given as “Non-toxic”.
In the case of `O=C1/C(=C/c2ccc(F)cc2)CCC/C1=C\c1ccc([N+](=O)[O-])cc1`, the CC50 was over 400 µM in data set [1]; 326 µM in [4]; over 400 µM in data set [6]; 19 µM with HSC-2 [8]; 15 µM in the data set on HSC-4 [9]; 32 µM with HL-60 [11]. Moreover, the Activity entry with Mus musculus [5] is reported as “Non-toxic”. Also, the logP in [7] came to 5.09.
Consider `O=C1/C(=C/c2ccc(F)cc2)CCC/C1=C\c1cccc([N+](=O)[O-])c1`, for which the CC50 in data set [1] worked out at 36 µM; in data set [4] it was 42 µM; in [6], 38 µM; with HSC-2 [8], 2.2 µM; in the data set with HSC-4 [9] it was 2.5 µM; in the data set on HL-60 [11], 1 µM. Moreover, the Activity entry with Mus musculus [5] is “Non-toxic”. In data set [7], this compound displayed a logP of 5.07.
Take `O=C1/C(=C/c2ccc(F)cc2)CCC/C1=C\c1ccccc1[N+](=O)[O-]`: the CC50 in data set [1] worked out at 67 µM; in data set [4], 82 µM; in [6] it was 11 µM; in the data set on HSC-2 [8] it was 2.7 µM; in the data set on HSC-4 [9], 2.2 µM; in the data set with HL-60 [11], 3 µM. Moreover, the Activity entry with Mus musculus [5], with Mus musculus [12] and in the data set on Mus musculus [13] was “Non-toxic” throughout.
As to `COc1ccc(/C=C2\CCC/C(=C\c3cccc([N+](=O)[O-])c3)C2=O)cc1`, the CC50 is 354 µM in data set [1]; over 400 µM in [4]; 33 µM in data set [6]; 4.8 µM in the data set with HSC-2 [8]; 11 µM with HSC-4 [9]; 7.2 µM with HL-60 [11]. The “Selectivity Index” value is recorded as over 55 in the data set with HSC-2 [2], over 24 in the data set on HSC-4 [3] and over 36 in the data set with HL-60 [10]. Moreover, in the data set on Mus musculus [5], the Activity entry is listed as “Non-toxic”. In data set [7], this compound yielded a logP of 4.96.
In the case of `Cc1ccc(/C=C2\CCC/C(=C\c3ccccc3[N+](=O)[O-])C2=O)cc1`, the CC50 in data set [1] was over 400 µM; in data set [4], over 400 µM; in data set [6] it was over 400 µM; with HSC-2 [8], 11 µM; in the data set with HSC-4 [9] it was 40 µM; in the data set with HL-60 [11] it was 11 µM. In addition, the “Selectivity Index” value in the data set on HSC-2 [2] is reported as over 36; with HSC-4 [3], over 10; in the data set on HL-60 [10], over 36. The compound also returned a logP in [7] of 5.15.
Turning to `CN(C)c1ccc(/C=C2\CCC/C(=C\c3ccc([N+](=O)[O-])cc3)C2=O)cc1`, the CC50 was over 400 µM in [1]; over 400 µM in data set [4]; over 400 µM in data set [6]; 11 µM with HSC-2 [8]; over 400 µM in the data set with HSC-4 [9]; over 400 µM in the data set with HL-60 [11]. Besides, the Activity result in the data set with Mus musculus [5] was “Non-toxic”. Besides, in data set [7], the logP came to 5.03.
As for `O=C1CCCC/C1=C\c1ccccc1[N+](=O)[O-]`, the 50% cytotoxic concentration (CC50) in data set [1] came out at 103 µM; in data set [4] it was 218 µM; in data set [6], 117 µM; with HSC-2 [8], 28 µM; in the data set on HSC-4 [9] it was 29 µM; in the data set with HL-60 [11] it was 27 µM. The “Selectivity Index” value in the data set with HSC-2 [2] amounted to 5.2; in the data set on HSC-4 [3], 5; in the data set with HL-60 [10], 5.4. The Activity result with Mus musculus [5] was “Non-toxic”.
Consider `Cc1ccc(/C=C2\CCC/C(=C\c3ccc([N+](=O)[O-])cc3)C2=O)cc1`, for which the CC50 was 348 µM in data set [1]; over 400 µM in [4]; 92 µM in data set [6]; 6.6 µM with HSC-2 [8]; 13 µM with HSC-4 [9]; 27 µM in the data set with HL-60 [11]. Further, the “Selectivity Index” value with HSC-2 [2] was over 42; in the data set with HSC-4 [3], over 22; in the data set with HL-60 [10], over 10. Further, in the data set on Mus musculus [5], the Activity result was “Non-toxic”. Besides, the logP in data set [7] amounted to 5.38.
Regarding `O=C1/C(=C/c2ccc(Cl)cc2)CCC/C1=C\c1cccc([N+](=O)[O-])c1`, the CC50 came to 38 µM in data set [1]; 39 µM in [4]; 18 µM in data set [6]; 2.2 µM in the data set on HSC-2 [8]; 2.3 µM in the data set on HSC-4 [9]; 3.2 µM with HL-60 [11]. The “Selectivity Index” value is listed as 15 with HSC-2 [2], 14 in the data set with HSC-4 [3] and 10 in the data set on HL-60 [10]. This compound also gave a logP in data set [7] of 5.58.
`O=C1CCCC/C1=C\c1cccc([N+](=O)[O-])c1`: the CC50 turned out to be 56 µM in data set [1]; 74 µM in data set [4]; 49 µM in data set [6]; 6.6 µM with HSC-2 [8]; 18 µM with HSC-4 [9]; 5.8 µM with HL-60 [11]. Further, the “Selectivity Index” value came out at 9.1 with HSC-2 [2], 3.3 in the data set on HSC-4 [3] and 10 in the data set on HL-60 [10]. Moreover, the Activity result with Mus musculus [5] is “Non-toxic”.
With `CN(C)c1ccc(/C=C2\CCC/C(=C\c3cccc([N+](=O)[O-])c3)C2=O)cc1`, the 50% cytotoxic concentration (CC50) in data set [1] is over 400 µM; in data set [4] it was over 400 µM; in [6] it was over 400 µM; in the data set with HSC-2 [8], 32 µM; in the data set with HSC-4 [9] it was 71 µM; with HL-60 [11], 30 µM. Further, the Activity entry with Mus musculus [5] is recorded as “Non-toxic”. For the same compound, the logP in data set [7] came out at 5.
With `CN(C)c1ccc(/C=C2\CCC/C(=C\c3ccccc3[N+](=O)[O-])C2=O)cc1`, the CC50 (in [1]; in [4]; in data set [6]; in the data set with HSC-2 [8]; in the data set on HSC-4 [9]; in the data set with HL-60 [11]) was over 400 µM in each case. For the same compound, the “Selectivity Index” value in the data set on HSC-2 [2], in the data set on HSC-4 [3] and in the data set on HL-60 [10] was 1 each time. The compound also returned a logP in data set [7] of 4.8.

The values above are taken from ChEMBL document CHEMBL1157649, “Cytotoxic 2-benzylidene-6-(nitrobenzylidene)cyclohexanones which display substantially greater toxicity for neoplasms than non-malignant cells” (Bioorg Med Chem, 2010).
